Values after ≈ are worked out from the molar mass of the structure shown.
Key:
Pseudomonas aeruginosa [1] = experiment: Antibacterial activity against Pseudomonas aeruginosa ATCC 27853 after 72 hrs by serial sub-cultivation method; format: functional; details: ATCC 27853, 72 h
Method in brief: (§1)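 MBC was found by serial sub-cultivation of 2 µl from the MIC wells into plates holding 100 µl broth per well, then incubation for 72 h. MBC is the lowest concentration with no visible growth, i.e. 99.5% killing of the original inoculum. Bacterial inoculum was 1.0 × 10^4 cfu per well in LB broth. Duplicate, repeated three times.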

Aspergillus versicolor [2] = experiment: Antifungal activity against Aspergillus versicolor ATCC 11730 after 72 hrs by serial dilution method; format: functional; details: ATCC 11730, 72 h
Method in brief: (§2)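 Fungi were kept on malt agar at 4 °C and sub-cultured monthly. Spores were washed off the agar with sterile 0.85% saline containing 0.1% Tween 80 (v/v). Modified microdilution in 96-well plates. MIC is the lowest concentration with no visible growth under the binocular microscope. Inoculum checked on malt agar for contamination and validity.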

Pseudomonas aeruginosa [3] = experiment: Antibacterial activity against Pseudomonas aeruginosa ATCC 27853 after 24 hrs; format: functional; details: ATCC 27853, 24 h
Method in brief: (§3)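 Broth microdilution MIC in 96-well plates. Compounds in LB broth with bacterial inoculum of 1.0 × 10^4 cfu per well, from suspensions adjusted with sterile saline to 1.0 × 10⁵ CFU/ml. Incubated 24 h at […] as printed. MIC taken as the lowest concentration with no visible growth under the binocular microscope. OD at 655 nm also read against blank. Streptomycin and ampicillin as positive controls. Duplicate, repeated three times.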

Listeria monocytogenes [4] = experiment: Antibacterial activity against Listeria monocytogenes NCTC 7973 after 24 hrs; format: functional; details: NCTC 7973, 24 h; method in brief: as §3
Micrococcus flavus [5] = experiment: Antibacterial activity against Micrococcus flavus ATCC 10240 after 24 hrs; format: functional; details: ATCC 10240, 24 h; method in brief: as §3
Salmonella typhimurium [6] = experiment: Antibacterial activity against Salmonella Typhimurium ATCC 13311 after 72 hrs by serial sub-cultivation method; format: functional, Salmonella enterica subsp. enterica serovar Typhimurium; details: Salmonella enterica, ATCC 13311, 72 h; method in brief: as §1
Staphylococcus aureus [7] = experiment: Antibacterial activity against Staphylococcus aureus ATCC 6538 after 72 hrs by serial sub-cultivation method; format: functional; details: ATCC 6538, 72 h; method in brief: as §1
Aspergillus fumigatus [8] = experiment: Antifungal activity against Aspergillus fumigatus plant isolate after 72 hrs by serial sub-cultivation method
Proteus mirabilis [9] = experiment: Antibacterial activity against Proteus mirabilis after 72 hrs by serial sub-cultivation method; format: functional; method in brief: as §1
Aspergillus fumigatus [10] = experiment: Antifungal activity against Aspergillus fumigatus plant isolate after 72 hrs by serial dilution method
Escherichia coli [11] = experiment: Antibacterial activity against Escherichia coli ATCC 35210 after 72 hrs by serial sub-cultivation method; format: functional; details: ATCC 35210, 72 h; method in brief: as §1
Aspergillus versicolor [12] = experiment: Antifungal activity against Aspergillus versicolor ATCC 11730 after 72 hrs by serial sub-cultivation method; format: functional; details: ATCC 11730, 72 h
Method in brief: (§4)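 MFC was found by serial sub-cultivation of 2 µl into plates holding 100 µl broth per well, then incubation 72 h at 28 °C. MFC is the lowest concentration with no visible growth, taken as 99.5% killing of the original inoculum. Spore inocula came from malt agar cultures washed with 0.85% saline and 0.1% Tween 80.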

Talaromyces funiculosus [13] = experiment: Antifungal activity against Penicillium funiculosum ATCC 36839 after 72 hrs by serial sub-cultivation method; format: functional; details: ATCC 36839, 72 h; method in brief: as §4
Escherichia coli [14] = experiment: Antibacterial activity against Escherichia coli ATCC 35210 after 24 hrs; format: functional; details: ATCC 35210, 24 h; method in brief: as §3
Penicillium ochrochloron [15] = experiment: Antifungal activity against Penicillium ochrochloron ATCC 9112 after 72 hrs by serial sub-cultivation method; format: functional; details: ATCC 9112, 72 h; method in brief: as §4
Fulvia fulva [16] = experiment: Antifungal activity against Fulvia fulva TK 5318 after 72 hrs by serial sub-cultivation method; format: functional; details: TK 5318, 72 h; method in brief: as §4
Bacillus cereus [17] = experiment: Antibacterial activity against Bacillus cereus clinical isolate after 72 hrs by serial sub-cultivation method; format: functional; method in brief: as §1
Micrococcus flavus [18] = experiment: Antibacterial activity against Micrococcus flavus ATCC 10240 after 72 hrs by serial sub-cultivation method; format: functional; details: ATCC 10240, 72 h; method in brief: as §1
Talaromyces funiculosus [19] = experiment: Antifungal activity against Penicillium funiculosum ATCC 36839 after 72 hrs by serial dilution method; format: functional; details: ATCC 36839, 72 h; method in brief: as §2
Aspergillus niger [20] = experiment: Antifungal activity against Aspergillus niger ATCC 6275 after 72 hrs by serial sub-cultivation method; format: functional; details: ATCC 6275, 72 h; method in brief: as §4
Aspergillus niger [21] = experiment: Antifungal activity against Aspergillus niger ATCC 6275 after 72 hrs by serial dilution method; format: functional; details: ATCC 6275, 72 h; method in brief: as §2
Bacillus cereus [22] = experiment: Antibacterial activity against Bacillus cereus clinical isolate after 24 hrs; format: functional; method in brief: as §3
Listeria monocytogenes [23] = experiment: Antibacterial activity against Listeria monocytogenes NCTC 7973 after 72 hrs by serial sub-cultivation method; format: functional; details: NCTC 7973, 72 h; method in brief: as §1
Staphylococcus aureus [24] = experiment: Antibacterial activity against Staphylococcus aureus ATCC 6538 after 24 hrs; format: functional; details: ATCC 6538, 24 h; method in brief: as §3
Trichoderma viride [25] = experiment: Antifungal activity against Trichoderma viride IAM 5061 after 72 hrs by serial sub-cultivation method; format: functional; details: IAM 5061, 72 h; method in brief: as §4
Aspergillus flavus [26] = experiment: Antifungal activity against Aspergillus flavus ATCC 9643 after 72 hrs by serial sub-cultivation method; format: functional; details: ATCC 9643, 72 h; method in brief: as §4
Penicillium ochrochloron [27] = experiment: Antifungal activity against Penicillium ochrochloron ATCC 9112 after 72 hrs by serial dilution method; format: functional; details: ATCC 9112, 72 h; method in brief: as §2
Trichoderma viride [28] = experiment: Antifungal activity against Trichoderma viride IAM 5061 after 72 hrs by serial dilution method; format: functional; details: IAM 5061, 72 h; method in brief: as §2
Fulvia fulva [29] = experiment: Antifungal activity against Fulvia fulva TK 5318 after 72 hrs by serial dilution method; format: functional; details: TK 5318, 72 h; method in brief: as §2
Proteus mirabilis [30] = experiment: Antibacterial activity against Proteus mirabilis after 24 hrs; format: functional; method in brief: as §3
Salmonella typhimurium [31] = experiment: Antibacterial activity against Salmonella Typhimurium ATCC 13311 after 24 hrs; format: functional, Salmonella enterica subsp. enterica serovar Typhimurium; details: Salmonella enterica, ATCC 13311, 24 h; method in brief: as §3
Aspergillus flavus [32] = experiment: Antifungal activity against Aspergillus flavus ATCC 9643 after 72 hrs by serial dilution method; format: functional; details: ATCC 9643, 72 h; method in brief: as §2

SMILES	MBC (Pseudomonas aeruginosa [1]) [µM]	MIC (Aspergillus versicolor [2]) [µM]	MIC (Pseudomonas aeruginosa [3]) [µM]	MIC (Listeria monocytogenes [4]) [µM]	MIC (Micrococcus flavus [5]) [µM]	MBC (Salmonella typhimurium [6]) [µM]	MBC (Staphylococcus aureus [7]) [µM]	MFC (Aspergillus fumigatus [8]) [µM]	MBC (Proteus mirabilis [9]) [µM]	MIC (Aspergillus fumigatus [10]) [µM]	MBC (Escherichia coli [11]) [µM]	MFC (Aspergillus versicolor [12]) [µM]	MFC (Talaromyces funiculosus [13]) [µM]	MIC (Escherichia coli [14]) [µM]	MFC (Penicillium ochrochloron [15]) [µM]	MFC (Fulvia fulva [16]) [µM]	MBC (Bacillus cereus [17]) [µM]	MBC (Micrococcus flavus [18]) [µM]	MIC (Talaromyces funiculosus [19]) [µM]	MFC (Aspergillus niger [20]) [µM]	other results
COc1cc(/C=C2\S/C(=N\c3nc(C45CC6CC(CC(C6)C4)C5)cs3)NC2=O)cc(OC)c1O	41.8 (≈ 20.8 µg/mL)	15.7 (≈ 7.81 µg/mL)	15.7 (≈ 7.81 µg/mL)	20.9 (≈ 10.4 µg/mL)	10.5 (≈ 5.23 µg/mL)	15.7 (≈ 7.81 µg/mL)	15.7 (≈ 7.81 µg/mL)	20.9 (≈ 10.4 µg/mL)	62.7 (≈ 31.2 µg/mL)	15.7 (≈ 7.81 µg/mL)	41.8 (≈ 20.8 µg/mL)	20.9 (≈ 10.4 µg/mL)	20.9 (≈ 10.4 µg/mL)	20.9 (≈ 10.4 µg/mL)	10.5 (≈ 5.23 µg/mL)	20.9 (≈ 10.4 µg/mL)	20.9 (≈ 10.4 µg/mL)	20.9 (≈ 10.4 µg/mL)	10.5 (≈ 5.23 µg/mL)	20.9 (≈ 10.4 µg/mL)	MIC (Aspergillus niger [21]): 10.5 µM (≈ 5.23 µg/mL); MIC (Bacillus cereus [22]): 20.9 µM (≈ 10.4 µg/mL); MBC (Listeria monocytogenes [23]): 41.8 µM (≈ 20.8 µg/mL); MIC (Staphylococcus aureus [24]): 10.5 µM (≈ 5.23 µg/mL); MFC (Trichoderma viride [25]): 20.9 µM (≈ 10.4 µg/mL); MFC (Aspergillus flavus [26]): 20.9 µM (≈ 10.4 µg/mL); MIC (Penicillium ochrochloron [27]): 5.2 µM (≈ 2.59 µg/mL); MIC (Trichoderma viride [28]): 10.5 µM (≈ 5.23 µg/mL); MIC (Fulvia fulva [29]): 5.2 µM (≈ 2.59 µg/mL); MIC (Proteus mirabilis [30]): 41.8 µM (≈ 20.8 µg/mL); MIC (Salmonella typhimurium [31]): 10.5 µM (≈ 5.23 µg/mL); MIC (Aspergillus flavus [32]): 10.5 µM (≈ 5.23 µg/mL)
O=C1N/C(=N/c2nc(C34CC5CC(CC(C5)C3)C4)cs2)S/C1=C\c1ccc(Cl)cc1	43.8 (≈ 20 µg/mL)	16.4 (≈ 7.48 µg/mL)	21.9 (≈ 9.99 µg/mL)	21.9 (≈ 9.99 µg/mL)	11 (≈ 5.02 µg/mL)	43.8 (≈ 20 µg/mL)	43.8 (≈ 20 µg/mL)	21.9 (≈ 9.99 µg/mL)	65.7 (≈ 30 µg/mL)	11 (≈ 5.02 µg/mL)	43.8 (≈ 20 µg/mL)	21.9 (≈ 9.99 µg/mL)	21.9 (≈ 9.99 µg/mL)	21.9 (≈ 9.99 µg/mL)	21.9 (≈ 9.99 µg/mL)	16.4 (≈ 7.48 µg/mL)	21.9 (≈ 9.99 µg/mL)	21.9 (≈ 9.99 µg/mL)	11 (≈ 5.02 µg/mL)	21.9 (≈ 9.99 µg/mL)	MIC (Aspergillus niger [21]): 11 µM (≈ 5.02 µg/mL); MIC (Bacillus cereus [22]): 16.4 µM (≈ 7.48 µg/mL); MBC (Listeria monocytogenes [23]): 43.8 µM (≈ 20 µg/mL); MIC (Staphylococcus aureus [24]): 21.9 µM (≈ 9.99 µg/mL); MFC (Trichoderma viride [25]): 16.4 µM (≈ 7.48 µg/mL); MFC (Aspergillus flavus [26]): 21.9 µM (≈ 9.99 µg/mL); MIC (Penicillium ochrochloron [27]): 16.4 µM (≈ 7.48 µg/mL); MIC (Trichoderma viride [28]): 11 µM (≈ 5.02 µg/mL); MIC (Fulvia fulva [29]): 11 µM (≈ 5.02 µg/mL); MIC (Proteus mirabilis [30]): 43.8 µM (≈ 20 µg/mL); MIC (Salmonella typhimurium [31]): 21.9 µM (≈ 9.99 µg/mL); MIC (Aspergillus flavus [32]): 11 µM (≈ 5.02 µg/mL)
O=C1N/C(=N/c2nc(C34CC5CC(CC(C5)C3)C4)cs2)S/C1=C\c1cccc(Cl)c1	43.8 (≈ 20 µg/mL)	11 (≈ 5.02 µg/mL)	21.9 (≈ 9.99 µg/mL)	21.9 (≈ 9.99 µg/mL)	11 (≈ 5.02 µg/mL)	43.8 (≈ 20 µg/mL)	43.8 (≈ 20 µg/mL)	21.9 (≈ 9.99 µg/mL)	65.7 (≈ 30 µg/mL)	11 (≈ 5.02 µg/mL)	43.8 (≈ 20 µg/mL)	21.9 (≈ 9.99 µg/mL)	21.9 (≈ 9.99 µg/mL)	21.9 (≈ 9.99 µg/mL)	11 (≈ 5.02 µg/mL)	21.9 (≈ 9.99 µg/mL)	21.9 (≈ 9.99 µg/mL)	21.9 (≈ 9.99 µg/mL)	21.9 (≈ 9.99 µg/mL)	21.9 (≈ 9.99 µg/mL)	MIC (Aspergillus niger [21]): 11 µM (≈ 5.02 µg/mL); MIC (Bacillus cereus [22]): 16.4 µM (≈ 7.48 µg/mL); MBC (Listeria monocytogenes [23]): 43.8 µM (≈ 20 µg/mL); MIC (Staphylococcus aureus [24]): 16.4 µM (≈ 7.48 µg/mL); MFC (Trichoderma viride [25]): 21.9 µM (≈ 9.99 µg/mL); MFC (Aspergillus flavus [26]): 21.9 µM (≈ 9.99 µg/mL); MIC (Penicillium ochrochloron [27]): 5.5 µM (≈ 2.51 µg/mL); MIC (Trichoderma viride [28]): 11 µM (≈ 5.02 µg/mL); MIC (Fulvia fulva [29]): 16.4 µM (≈ 7.48 µg/mL); MIC (Proteus mirabilis [30]): 43.8 µM (≈ 20 µg/mL); MIC (Salmonella typhimurium [31]): 21.9 µM (≈ 9.99 µg/mL); MIC (Aspergillus flavus [32]): 16.4 µM (≈ 7.48 µg/mL)

Reference: ChEMBL document CHEMBL1157665, “Novel 4-thiazolidinone derivatives as potential antifungal and antibacterial drugs” (2010)
